Test results from ChEMBL document CHEMBL2029342, “Design and synthesis of gambogic acid analogs as potent cytotoxic and anti-inflammatory agents” (Bioorg Med Chem Lett, 2012).
Converted amounts (≈) assume the structure as drawn.

Columns and labels:
[1] = Antiinflammatory activity in human neutrophils assessed as inhibition of fMLP/CB-induced elastase release using MeO-Suc-Ala-Ala-Pro-Val-MC as substrate by spectrophotometry; assay type: functional, cell-based; conditions: Neutrophil
Method in brief: (§1)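 Human neutrophils stimulated with fMLP/CB; superoxide anion generation and elastase release were measured. IC50 is the concentration giving 50% inhibition. Where 50% inhibition was not reached at any tested dose, % inhibition at 10 μg/mL is reported. Mean ± S.E.M., n = 3-5.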

[2] = Cytotoxicity against human KBVIN cells by MTT assay; assay type: functional, cell-based
Method in brief: (§2)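 MTT colorimetric assay of cell viability. IC50 is expressed in μg/mL as the mean of 3 determinations.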

[3] = system: DU-145; test: Cytotoxicity against human DU145 cells by MTT assay; assay type: functional, cell-based; method in brief: as §2
[4] = system: A549; test: Cytotoxicity against human A549 cells by MTT assay; assay type: functional, cell-based; method in brief: as §2
[5] = Antiinflammatory activity in human neutrophils assessed as inhibition of fMLP/CB-induced superoxide anion generation at 10 ug/mL after 15 mins by cytochrome c reduction assay; assay type: functional; conditions: Neutrophil, 0.25 h; method in brief: as §1
[6] = Antiinflammatory activity in human neutrophils assessed as inhibition of fMLP/CB-induced elastase release using MeO-Suc-Ala-Ala-Pro-Val-MC as substrate at 10 ug/mL by spectrophotometry; assay type: functional; conditions: Neutrophil; method in brief: as §1
[7] = system: KB; test: Cytotoxicity against human KB cells by MTT assay; assay type: functional, cell-based; method in brief: as §2
[8] = system: Neutrophil; test: Ratio of PMSF IC50 to compound IC50 for antiinflammatory activity in human neutrophils assessed as inhibition of fMLP/CB-induced elastase release; assay type: functional
[9] = Antiinflammatory activity in human neutrophils pretreated with cytochalasin B assessed as inhibition of fMLP/CB-induced superoxide anion generation after 15 mins by cytochrome c reduction assay; assay type: functional, cell-based; conditions: Neutrophil; method in brief: as §1
[10] = Antiinflammatory activity in human neutrophils assessed as inhibition of fMLP/CB-induced superoxide anion generation after 15 mins by cytochrome c reduction assay; assay type: functional, cell-based; conditions: Neutrophil, 0.25 h; method in brief: as §1
[11] = Antiinflammatory activity in human neutrophils assessed as inhibition of elastase release using MeO-Suc-Ala-Ala-Pro-Val-MC as substrate at 10 ug/mL by spectrophotometry in the absence of fMLP/CB; assay type: functional; conditions: Neutrophil
[12] = Antiinflammatory activity in human neutrophils assessed as inhibition of induced superoxide anion generation at 10 ug/mL after 15 mins by cytochrome c reduction assay in the absence of fMLP/CB; assay type: functional; conditions: Neutrophil, 0.25 h

Work on `O=S(=O)(F)Cc1ccccc1` [PHENYLMETHYLSULFONYLFLUORIDE] yielded an IC50 [1] of 131 µg/mL (≈ 752 µM).

For `CC(C)=CCc1c(O)cc2oc3c(CC=C(C)C)c(O)ccc3c(=O)c2c1O`, the IC50 [2] was 4.4 µg/mL (≈ 11.6 µM), the IC50 [3] was 2.8 µg/mL (≈ 7.36 µM) and the IC50 [4] was 5 µg/mL (≈ 13.1 µM). It also gave an inhibition at 10 µg/mL [5] of 31.6% and an inhibition at 10 µg/mL [6] of 67.2%.

In the case of `CC(C)=CCCC1(C)C=Cc2c(cc(O)c3c(=O)c4ccc(O)cc4oc23)O1` (configuration not stated), the IC50 [1] is reported as 0.49 µg/mL (≈ 1.29 µM), the IC50 [2] is reported as 5.7 µg/mL (≈ 15.1 µM) and the IC50 [3] is reported as 5.2 µg/mL (≈ 13.7 µM). The IC50 [7] was 5.3 µg/mL (≈ 14 µM), the “Ratio IC50” value [8] was 200 and the IC50 [9] was 35.6 µg/mL (≈ 94.1 µM). It also gave an IC50 [4] of 5.1 µg/mL (≈ 13.5 µM).

In the case of `c1ccc2c(c1)[I+]c1ccccc1-2` [DIPHENYLENEIODONIUM], the IC50 [10] is reported as 0.7 µg/mL.

`CC1(C)C=Cc2c(cc3oc4cc(O)ccc4c(=O)c3c2O)O1` showed an IC50 [1] of 0.64 µg/mL (≈ 2.06 µM), an IC50 [2] of 5.5 µg/mL (≈ 17.7 µM) and an IC50 [3] of 4.4 µg/mL (≈ 14.2 µM). For the same compound, the IC50 [7] was 4.6 µg/mL (≈ 14.8 µM), the “Ratio IC50” value [8] was 15 and the IC50 [10] was 0.46 µg/mL (≈ 1.48 µM). It also gave an IC50 [4] of 5.8 µg/mL (≈ 18.7 µM).

`O=c1c2ccc(O)cc2oc2cc(O)cc(O)c12` showed an IC50 [2] of over 10 µg/mL, an IC50 [3] of over 10 µg/mL and an IC50 [10] of 5.84 µg/mL (≈ 23.9 µM). The IC50 [4] was over 10 µg/mL and the inhibition at 10 µg/mL [6] was 16%.

In the case of `CC1(C)Oc2cc(O)c3c(=O)c4ccc(O)cc4oc3c2C(O)C1O` (configuration not stated), the IC50 [2] is reported as 0.8 µg/mL (≈ 2.32 µM), the IC50 [3] is reported as 6.7 µg/mL (≈ 19.5 µM) and the IC50 [7] is reported as over 10 µg/mL. For the same compound, the IC50 [4] was 9.9 µg/mL (≈ 28.8 µM), the inhibition at 10 µg/mL [5] was 8.63% and the inhibition at 10 µg/mL [6] was 6.37%.

Work on `CC(C)=CCOc1ccc2c(=O)c3c(OCC=C(C)C)cc(OCC=C(C)C)cc3oc2c1` yielded an IC50 [2] of over 10 µg/mL, an IC50 [3] of 6.3 µg/mL (≈ 14 µM) and an IC50 [4] of over 10 µg/mL. The inhibition at 10 µg/mL [5] was 64.3% and the inhibition at 10 µg/mL [6] was 54.9%.

Work on `CC(C)=CCOc1ccc2c(=O)c3c(O)cc(OCC=C(C)C)cc3oc2c1` yielded an IC50 [2] of over 10 µg/mL, an IC50 [3] of over 10 µg/mL and an IC50 [4] of 9.3 µg/mL (≈ 24.4 µM). For the same compound, the inhibition at 10 µg/mL [5] was 5.32% and the inhibition at 10 µg/mL [6] was 13.3%.

In the case of `CC(C)=CCc1c(O)c(CC=C(C)C)c2oc3cc(O)ccc3c(=O)c2c1O`, the IC50 [2] is reported as 6.7 µg/mL (≈ 17.6 µM), the inhibition at 10 µg/mL [11] is reported as 102% and the IC50 [3] is reported as 3.9 µg/mL (≈ 10.3 µM). It also gave an IC50 [4] of 6.4 µg/mL (≈ 16.8 µM) and an inhibition at 10 µg/mL [12] of 101%.

`CC(C)=CCCC1(C)C=Cc2c(cc3oc4cc(O)ccc4c(=O)c3c2O)O1` (configuration not stated) showed an IC50 [1] of 8.75 µg/mL (≈ 23.1 µM), an IC50 [2] of 6 µg/mL (≈ 15.9 µM) and an IC50 [3] of 6.2 µg/mL (≈ 16.4 µM). For the same compound, the IC50 [7] was 6.2 µg/mL (≈ 16.4 µM), the “Ratio IC50” value [8] was 15 and the IC50 [10] was 5.43 µg/mL (≈ 14.3 µM). It also gave an IC50 [4] of 6.6 µg/mL (≈ 17.4 µM).

`CC(C)=CCC[C@]1(C)C=Cc2c(O)c3c(c(CC=C(C)C)c2O1)O[C@]12C(=C[C@@H]4C[C@H]1C(C)(C)O[C@@]2(C/C=C(/C)C(=O)O)C4=O)C3=O` [GAMBOGIC ACID] showed an IC50 [2] of 0.4 µg/mL (≈ 0.636 µM), an IC50 [3] of 0.3 µg/mL (≈ 0.477 µM) and an IC50 [7] of 0.3 µg/mL (≈ 0.477 µM). The IC50 [4] was 0.5 µg/mL (≈ 0.795 µM).

Work on `CC(C)=CCOc1ccc2c(=O)c3c(O)c(CC=C(C)C)c(OCC=C(C)C)cc3oc2c1` yielded an IC50 [2] of 7.5 µg/mL (≈ 16.7 µM), an IC50 [3] of 4.3 µg/mL (≈ 9.59 µM) and an IC50 [4] of 7.9 µg/mL (≈ 17.6 µM). It also gave an inhibition at 10 µg/mL [5] of 10.1% and an inhibition at 10 µg/mL [6] of 7.56%.

With `CC(C)=CCCC1(C)Oc2cc(O)c3c(=O)c4ccc(O)cc4oc3c2C(O)C1O` (configuration not stated) the IC50 [1] was 8.46 µg/mL (≈ 20.5 µM), the IC50 [2] was over 10 µg/mL and the IC50 [3] was over 10 µg/mL. The IC50 [7] was over 10 µg/mL, the “Ratio IC50” value [8] was 15 and the IC50 [10] was 2.56 µg/mL (≈ 6.21 µM). The IC50 [4] was over 10 µg/mL.

For `CC1(C)Oc2cc3oc4cc(O)ccc4c(=O)c3c(O)c2C(O)C1O` (configuration not stated), the IC50 [2] was 6.8 µg/mL (≈ 19.7 µM), the IC50 [3] was 5.4 µg/mL (≈ 15.7 µM) and the IC50 [7] was 6.3 µg/mL (≈ 18.3 µM). The IC50 [10] was 2.49 µg/mL (≈ 7.23 µM), the IC50 [4] was 5.9 µg/mL (≈ 17.1 µM) and the inhibition at 10 µg/mL [6] was 35.3%.

In the case of `CC(=O)O[C@H]1C(=O)[C@@]2(C)[C@H]([C@H](OC(=O)c3ccccc3)[C@]3(O)C[C@H](OC(=O)[C@H](O)[C@@H](NC(=O)c4ccccc4)c4ccccc4)C(C)=C1C3(C)C)[C@]1(OC(C)=O)CO[C@@H]1C[C@@H]2O` [PACLITAXEL], the IC50 [2] is reported as 0.0011 µg/mL (≈ 0.00129 µM), the IC50 [3] is reported as 0.0024 µg/mL (≈ 0.00281 µM) and the IC50 [7] is reported as 0.0016 µg/mL (≈ 0.00187 µM).

`CC(C)=CCc1c(O)cc2oc3cc(O)ccc3c(=O)c2c1O` gave an IC50 [2] of 5.4 µg/mL (≈ 17.3 µM), an IC50 [3] of 3.8 µg/mL (≈ 12.2 µM) and an IC50 [4] of 6.2 µg/mL (≈ 19.9 µM). For the same compound, the inhibition at 10 µg/mL [5] was 45.2% and the inhibition at 10 µg/mL [6] was 56.3%.

Work on `COc1ccc2c(=O)c3c(O)cc(OC)cc3oc2c1` yielded an IC50 [2] of over 10 µg/mL, an IC50 [3] of over 10 µg/mL and an IC50 [4] of over 10 µg/mL. For the same compound, the inhibition at 10 µg/mL [5] was 31.3% and the inhibition at 10 µg/mL [6] was 26.5%.

In the case of `COc1ccc2c(=O)c3c(O)cc(O)cc3oc2c1`, the IC50 [2] is reported as over 10 µg/mL, the IC50 [3] is reported as over 10 µg/mL and the IC50 [4] is reported as over 10 µg/mL. For the same compound, the inhibition at 10 µg/mL [5] was 45.2% and the inhibition at 10 µg/mL [6] was 23.6%.

`CC(C)=CCOc1cc(O)c2c(=O)c3ccc(O)cc3oc2c1` gave an IC50 [2] of 5.3 µg/mL (≈ 17 µM), an IC50 [3] of 3.7 µg/mL (≈ 11.8 µM) and an IC50 [10] of 20.2 µg/mL (≈ 64.7 µM). The IC50 [4] was 6.9 µg/mL (≈ 22.1 µM) and the inhibition at 10 µg/mL [6] was 4.21%.

In the case of `CC(C)=CCCC1(C)Oc2cc3oc4cc(O)ccc4c(=O)c3c(O)c2C(O)C1O` (configuration not stated), the IC50 [1] is reported as 5.75 µg/mL (≈ 13.9 µM), the IC50 [2] is reported as over 10 µg/mL and the IC50 [3] is reported as over 10 µg/mL. The IC50 [7] was over 10 µg/mL, the “Ratio IC50” value [8] was 15 and the IC50 [10] was 4.3 µg/mL (≈ 10.4 µM). It also gave an IC50 [4] of over 10 µg/mL.

With `CC1(C)C=Cc2c(cc(O)c3c(=O)c4ccc(O)cc4oc23)O1` the IC50 [2] was 0.9 µg/mL (≈ 2.9 µM), the IC50 [3] was 5.1 µg/mL (≈ 16.4 µM) and the IC50 [7] was 4.8 µg/mL (≈ 15.5 µM). For the same compound, the IC50 [10] was 3.97 µg/mL (≈ 12.8 µM), the IC50 [4] was 5.8 µg/mL (≈ 18.7 µM) and the inhibition at 10 µg/mL [6] was 18.4%.
